Source: PubChem BioAssay
UPR XBP1 act = activators of adaptive XBP1 UPR arm, primary screen, cell-based, CHO-XBP1 luciferase reporter, luminescence, uHTS | IRE1-XBP1 UPR activation; percent of tunicamycin response, DMSO as zero | activation, % at 20 µM | AID 463104, 2010 | 0.33% of 330,000 active;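 active means versus positive control, 20 µM dose yields 30% or more activation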
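Material: CHO-XBP1 cells stably carrying IRE1-XBP1-driven luciferase reporter / Amount: 1000 cells per well / Compound: 20 µM, 1% DMSO / Times: 6 h treatment, 37 °C / Detection: luciferase luminescence / Measure: % activation of reporter signal versus tunicamycin and DMSO controls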
NR3A LBD binder = binders of NR3A ligand-binding domain, primary screen, biophysical, differential scanning fluorimetry, uHTS. Glutamate receptor ionotropic, NMDA 3A (GRIN3A) ligand-binding domain. NR3A LBD differential scanning fluorimetry, Tm shift; 0% = protein alone, 100% = glycine-bound protein. Tm shift relative to glycine control, % at 25 µM. 2.5% of 340,000 active. AID 1259313, 2017;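 active means melting temperature shift of at least 10% of the positive control shift, at one fixed dose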
aDG glyco act = activators of alpha-DG glycosylation, primary screen, uHTS, Pro5-aDG cells, AlphaScreen; alpha-DG glycosylation AlphaScreen (IIH6); 0% Pro5, 100% B10-LARGE cell signal; activation, % at 10 µM; 0.22% of 360,000 active;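 active means activation of at least 8% versus controls, or a plate z-score of at least 8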;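 further: Pro5 are CHO cells carrying HIG-tagged alpha-DG that lacks glycosylation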
CHOP inhibitor = inhibitors of CHOP promoter induction, primary screen, cell-based, unfolded protein response, luciferase reporter; CHO-K1 CHOP-promoter luciferase, tunicamycin-induced, 15-18 h; AID 2732, 2010; inhibition, % at 10 µM; 3.8% of 220,000 active;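 active means compounds that reduced the stress-induced luciferase reporter signal by more than about 70% of percent inhibition, limit read from the data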
UPR CHOP act = activators of apoptotic CHOP UPR arm, primary screen, cell-based, CHO-CHOP luciferase reporter, luminescence, uHTS; UPR activation; percent of tunicamycin response over DMSO baseline; activation, % at 10 µM; 0.34% of 330,000 active;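 active means at 10 µM dose, activation of 40% or more, normalized to positive control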
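Test system: CHO-CHOP cells, stable luciferase reporter of PERK-eIF2a-CHOP signalling | Quantity: 500 CHO-CHOP cells per well | Buffer or medium: F12 plus 10% serum | Compound dosing: 10 µM single point, 0.5% DMSO | Schedule: 6 h compound treatment, 37 °C | Signal: Luciferase luminescence | Control set: Tunicamycin high control, DMSO low control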
MPTP block = mitochondrial permeability transition pore inhibitors, primary screen, biochemical, isolated mouse mitochondria, absorbance; 1.4% of 360,000 active; AID 602449, 2012; Ca2+ swelling absorbance, 30 min; inhibition, % at 10 µM;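 active means inhibition of 50% or more, scaled per plate between neutral and stimulator controls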
Hits are given with their value. The list is not random: actives were taken first. Their share in the collection is about 5.6%.

`O=C(NCCc1c[nH]c2ccccc12)Nc1cccc2ccccc12` gave UPR XBP1 act inactive, NR3A LBD binder 17.6, aDG glyco act inactive, CHOP inhibitor inactive, UPR CHOP act inactive and MPTP block inactive.
CS(=O)(=O)c1ccc(N2CCN(c3ccccn3)CC2)c([N+](=O)[O-])c1 was read as UPR XBP1 act inactive, NR3A LBD binder inactive, aDG glyco act inactive, UPR CHOP act inactive and MPTP block inactive.
Screening CCc1nnc(NC(=O)CSc2nc(-c3ccccc3)nc3ccccc23)s1 returned UPR XBP1 act inactive, NR3A LBD binder inactive, aDG glyco act inactive, CHOP inhibitor 90.3, UPR CHOP act inactive and MPTP block inactive.
`NNC(=O)[C@H](Cc1ccccc1)NC(=O)Nc1ccc2c(c1)OCCO2` gave UPR XBP1 act inactive, NR3A LBD binder inactive, aDG glyco act inactive, CHOP inhibitor inactive, UPR CHOP act inactive and MPTP block inactive.
Cc1ccc(C(=O)Nc2ccc(Cl)cn2)cc1S(=O)(=O)N1CCOCC1 was read as UPR XBP1 act inactive, NR3A LBD binder 19, aDG glyco act inactive, CHOP inhibitor inactive, UPR CHOP act inactive and MPTP block inactive.
For O=C(Nc1ccc2c(c1)OCCO2)c1cnn(-c2ccccc2)n1 the results were UPR XBP1 act inactive, NR3A LBD binder inactive, aDG glyco act inactive, UPR CHOP act inactive and MPTP block inactive.
`Cc1ccc(-c2ccc(C(=O)Nc3cccc(F)c3)o2)c2ccccc12` gave UPR XBP1 act inactive, NR3A LBD binder 17, aDG glyco act inactive, CHOP inhibitor inactive, UPR CHOP act inactive and MPTP block inactive.
Screening Cc1ccccc1C(=O)Nc1ccccc1-c1nnn(CC(=O)Nc2ccc3c(c2)OCCO3)n1 returned UPR XBP1 act inactive, NR3A LBD binder inactive, aDG glyco act inactive, CHOP inhibitor inactive, UPR CHOP act inactive and MPTP block inactive.
Screening O=C(Nc1nc2ccccc2s1)C1CCCO1 (stereo not given) returned UPR XBP1 act inactive, NR3A LBD binder inactive, aDG glyco act inactive, CHOP inhibitor inactive, UPR CHOP act inactive and MPTP block inactive.
For CCC(C)C(=O)Nc1ccc(S(=O)(=O)N2CCCC2)cc1 (stereo not given) the results were UPR XBP1 act inactive, NR3A LBD binder inactive, aDG glyco act inactive, UPR CHOP act inactive and MPTP block inactive.
For Fc1ccc(-c2csc(-c3ccncc3)n2)cc1 the results were UPR XBP1 act inactive, NR3A LBD binder 26, aDG glyco act inactive, CHOP inhibitor inactive, UPR CHOP act inactive and MPTP block inactive.
`CCOC(=O)CC1c2nc3ccccc3cc2CN1C(=O)OCC` (stereo not given) gave aDG glyco act inactive and MPTP block inactive.
Screening COc1ccccc1CNC(=O)COC(=O)c1nccnc1N returned UPR XBP1 act inactive, NR3A LBD binder inactive, aDG glyco act inactive, UPR CHOP act inactive and MPTP block inactive.
For CCSc1ncc(/C=N/Nc2ccccc2)n1C the results were UPR XBP1 act inactive, NR3A LBD binder inactive, aDG glyco act inactive, CHOP inhibitor inactive, UPR CHOP act inactive and MPTP block inactive.
For N#Cc1ccc(Oc2c(Cl)cncc2Cl)cc1 the results were UPR XBP1 act inactive, NR3A LBD binder inactive, aDG glyco act inactive, UPR CHOP act inactive and MPTP block inactive.
Screening COc1ccc(/C=C/C(=O)NC(=S)NNC(=O)c2cc(OC)c(OC)c(OC)c2)cc1 returned UPR XBP1 act inactive, NR3A LBD binder inactive, aDG glyco act inactive, CHOP inhibitor 89, UPR CHOP act inactive and MPTP block inactive.
Screening CCOC(=O)CNC(=O)CSc1nnc(NC(=O)c2ccc(S(=O)(=O)N3CCOCC3)cc2)s1 returned UPR XBP1 act inactive, NR3A LBD binder inactive, aDG glyco act inactive, UPR CHOP act inactive and MPTP block inactive.
Cc1nc2n[nH]c(N)c2nc1C was read as aDG glyco act inactive and MPTP block inactive.
`COc1ccc(C(=O)NCC(c2ccccc2)c2ccccc2)cc1S(=O)(=O)N1CCOCC1` gave NR3A LBD binder inactive, aDG glyco act inactive and MPTP block inactive.
For Cc1[nH]c2c(C)cccc2c1CCNS(=O)(=O)c1cccc([N+](=O)[O-])c1 the results were UPR XBP1 act inactive, NR3A LBD binder 30, aDG glyco act inactive, CHOP inhibitor inactive, UPR CHOP act inactive and MPTP block inactive.
For COc1ccc(/C=C2\SC(=S)N(CCC(=O)Nc3ccc(O)cc3)C2=O)cc1 the results were UPR XBP1 act inactive, NR3A LBD binder 15, aDG glyco act inactive, UPR CHOP act inactive and MPTP block inactive.
For O=C(CSc1nnc(-c2c[nH]c3ccccc23)o1)N(Cc1ccccc1)c1ccc(F)cc1 the results were UPR XBP1 act inactive, NR3A LBD binder inactive, aDG glyco act inactive, CHOP inhibitor 71, UPR CHOP act inactive and MPTP block inactive.
Screening CC(=O)c1ccc(OCCCC(=O)Nc2ccc(S(=O)(=O)N3CCOCC3)cc2)cc1 returned UPR XBP1 act inactive, NR3A LBD binder 22, aDG glyco act inactive, UPR CHOP act inactive and MPTP block inactive.
O=C(N/N=C/c1ccc([N+](=O)[O-])o1)c1cn(-c2ccccc2)nc1-c1ccc(Cl)cc1 was read as UPR XBP1 act inactive, NR3A LBD binder 34, aDG glyco act inactive, CHOP inhibitor inactive, UPR CHOP act inactive and MPTP block inactive.
Screening COc1ccc(S(=O)(=O)Nc2ccc(N3CCOCC3)cc2)cc1 returned UPR XBP1 act inactive, NR3A LBD binder inactive, aDG glyco act inactive, UPR CHOP act inactive and MPTP block inactive.
Screening CCC(Sc1nnnn1-c1ccccc1)C(=O)Nc1nc2ccccc2s1 (stereo not given) returned UPR XBP1 act inactive, NR3A LBD binder inactive, aDG glyco act inactive, CHOP inhibitor 89, UPR CHOP act inactive and MPTP block inactive.
O=C(N/N=C\c1cccc(Cl)c1)c1ccc(Cn2cc(Br)c([N+](=O)[O-])n2)o1 was read as UPR XBP1 act inactive, NR3A LBD binder 12, aDG glyco act inactive, CHOP inhibitor inactive, UPR CHOP act inactive and MPTP block inactive.
`CCOc1ccc2nc(NC(=O)c3ccccn3)sc2c1` gave UPR XBP1 act inactive, NR3A LBD binder inactive, aDG glyco act inactive, CHOP inhibitor inactive, UPR CHOP act inactive and MPTP block inactive.
`CCCOc1ccc(-c2c(=O)n(OCc3ccc([N+](=O)[O-])cc3)c3ccccc3[n+]2[O-])cc1` gave UPR XBP1 act inactive, NR3A LBD binder inactive, aDG glyco act inactive, CHOP inhibitor inactive, UPR CHOP act inactive and MPTP block inactive.
